Assay results collected from several papers.
Compare with care: the assays were run in different laboratories.
RET: Proto-oncogene tyrosine-protein kinase receptor Ret (RET, Homo sapiens, UniProt P07949)
ASH1L: Histone-lysine N-methyltransferase ASH1L (ASH1L, Homo sapiens, UniProt Q9NR48)
Nos2: Nitric oxide synthase, inducible (Nos2, Mus musculus, UniProt P29477)
BAZ2A bromodomain: Bromodomain adjacent to zinc finger domain protein 2A, bromodomain (BAZ2A, Homo sapiens, UniProt Q9UIF9)
MARK4: MAP/microtubule affinity-regulating kinase 4 (MARK4, Homo sapiens, UniProt Q96L34)
LATS2: Serine/threonine-protein kinase LATS2 (LATS2, Homo sapiens, UniProt Q9NRM7)
PIP4K2C: Phosphatidylinositol 5-phosphate 4-kinase type-2 gamma (PIP4K2C, Homo sapiens, UniProt Q8TBX8)

| Structure (SMILES) | target | read-out | action | technique | tested at | endpoint | result |
| --- | --- | --- | --- | --- | --- | --- | --- |
| COc1cc(NC(=O)Nc2cc(C)c3nc(NC(=O)c4ccccc4)sc3c2)cc(OC)c1 | RET | enzyme activity | inhibitor | radiometric | 0.1 µM | remaining activity | 123% |
| Cc1cc2c(cc1N1C(=O)c3cccc4c(Cl)ccc(c34)C1=O)n(C)c(=O)n2C | ASH1L | thermal stability | – | DSF | 10 µM | ΔTm | 1.2 °C |
| O=C(CCCCCCCCc1ccc(O)cc1)c1c(O)cccc1O | Bifunctional epoxide hydrolase 2 (EPHX2, Homo sapiens, UniProt P34913) | enzyme activity | inhibitor | fluorescence | 100 µM | inhibition | 93.5% |
| O=c1cc(CCl)occ1O | Nos2 | enzyme activity | inhibitor | – | 1 mM | inhibition | > 40% |
| COc1cc2ncnc(Nc3ccc(Oc4ccccc4)c(C)c3C)c2cc1OC | Tyrosine-protein kinase JAK2 (JAK2, Homo sapiens, UniProt O60674) | enzyme activity | inhibitor | – | 1 µM | inhibition | 3% |
| C[S+]([O-])c1ccc(-c2nc(-c3ccncc3)c(-c3ccc(F)cc3)[nH]2)cc1 (centres unmarked) | BAZ2A bromodomain | thermal stability | – | DSF | 10 µM | ΔTm | -0.19 °C |
| CN1CCc2cc(Nc3ncc(C4CC4)c(NCCCNC(=O)C4CCC4)n3)ccc2C1 | MARK4 | enzyme activity | inhibitor | radiometric | 1 µM | remaining activity | 3% |
| Cn1cnc(Br)c1C1=CN(c2ncnc3[nH]cnc23)CCS1 | LATS2 | enzyme activity | inhibitor | radiometric | 2 µM | inhibition | 83.8% |
| Cc1ccc(Nc2nc(N3CCN(C(=O)c4ccco4)CC3)nc3[nH]ncc23)cc1 | RET | enzyme activity | inhibitor | radiometric | 10 µM | remaining activity | 99.9% |
| O=C(O)c1ncccc1O | Nos2 | enzyme activity | inhibitor | – | 1 mM | inhibition | > 40% |
| Nc1ncnc2occ(-c3ccc(NC(=O)Nc4cc(C(F)(F)F)ccc4F)cc3)c12 | PIP4K2C | cell-free assay | – | – | 20 µM | remaining signal | 24% |
| O=C(NCCCNc1nc(Nc2cccc(NC(=O)N3CCCC3)c2)ncc1I)c1cccs1 | MARK4 | enzyme activity | inhibitor | radiometric | 1 µM | remaining activity | 2% |
| COc1ccc(OC)c(NC(=O)Nc2cc(OC)c3nc(NC(=O)c4ccccc4)sc3c2)c1 | RET | enzyme activity | inhibitor | radiometric | 10 µM | remaining activity | 94.4% |
| C=C(F)[C@@](N)(CCCCN)C(=O)O | Lysine decarboxylase (Hafnia alvei, UniProt P05033) | enzyme activity | inhibitor | absorbance | – | KI (inactivation) | 470 µM |
| CN(C)C1CCN(CC#Cc2nn(C3CCCC3)c3nc(NCc4ccccc4)ncc23)C1 (centres unmarked) | Tyrosine-protein kinase Lck (LCK, Homo sapiens, UniProt P06239) | enzyme activity | inhibitor | FRET | 10 µM | inhibition | 78% |
| COc1cc(-c2cc(-c3ccc(N4CCNCC4)cc3)cnc2C)cc(OC)c1OC | LATS2 | enzyme activity | inhibitor | – | 0.1 µM | inhibition | 1% |
| COCC(=O)Nc1cc(C(=O)NCCc2cnn(C)c2)cc2ncn(CCc3ccccc3)c12 | RET | enzyme activity | inhibitor | radiometric | 10 µM | remaining activity | 109% |
| Cc1nn(C)c2ncc(C(=O)NC(=O)Nc3ccc(F)c(C(F)(F)F)c3)cc12 | C-C chemokine receptor type 4 (CCR4, Homo sapiens, UniProt P51679) | ligand displacement | – | radioligand | 10 µM | inhibition | < 10% |
| CC(=O)c1cccc(NC(=O)Cc2csc(NC(=O)Nc3cccc(Cl)c3)n2)c1 | RET | enzyme activity | inhibitor | radiometric | 0.1 µM | remaining activity | 116% |
| CO[C@]1(C(=O)N[C@@H](C)c2ccc(-n3cc(F)cn3)nc2)CC[C@H](c2nc(C)cc(Nc3cc(C)[nH]n3)n2)CC1 | RET | thermal stability | – | DSF | 10 µM | ΔTm | 11.6 °C |
| Nc1nc(SCC(=O)Nc2ccc3c(c2)OCO3)[nH]c(=O)c1NC(=O)c1ccc(F)c(F)c1 | RET | enzyme activity | inhibitor | radiometric | 0.1 µM | remaining activity | 109% |
| Cc1ccc(C(=O)Nc2ccc(CN3CCN(C)CC3)c(C(F)(F)F)c2)cc1C#Cc1cnc2cccnn12 | PIP4K2C | cell-free assay | – | – | 23.5 nM | remaining signal | 99% |
| CC(=O)C(Cl)C(C)=O | Nos2 | enzyme activity | inhibitor | – | 1 mM | inhibition | > 40% |
| Cc1cnc(Nc2ccc(OCCN3CCCC3)cc2)nc1Nc1cccc(S(=O)(=O)NC(C)(C)C)c1 | ASH1L | thermal stability | – | DSF | 10 µM | ΔTm | 0.24 °C |
| N#Cc1ccc(/C=C/CN(CC[C@H](N)C(=O)O)C[C@H]2O[C@@H](n3cnc4c(N)ncnc43)[C@H](O)[C@@H]2O)cc1 | Phenylethanolamine N-methyltransferase (PNMT, Homo sapiens, UniProt P11086) | enzyme activity | inhibitor | – | 1 µM | activity vs control | 96% |
| O=C(COc1ccc(Cl)cc1C(=O)Nc1ccccc1)Nc1cc(Cl)ccc1-n1cncn1 | RET | enzyme activity | inhibitor | radiometric | 10 µM | remaining activity | 111% |
| Oc1ccc(-c2nc(-c3ccncc3)c(-c3ccc(F)cc3)[nH]2)cc1 | BAZ2A bromodomain | thermal stability | – | DSF | 10 µM | ΔTm | 0.16 °C |
| Cc1ccc2c(=O)c(C(=O)Nc3ccc(C)c(C)c3)cn(CC(=O)NC3CCCC3)c2n1 | RET | enzyme activity | inhibitor | radiometric | 0.1 µM | remaining activity | 114% |
| CC(C)[C@@H]1NC(=O)[C@@H]2CCCN2C(=O)[C@H](Cc2ccccc2)NC(=O)CSC[C@@H](C(=O)N[C@@H](Cc2ccc(O)cc2)C(N)=O)NC(=O)[C@H](Cc2c[nH]c3ccccc23)NC(=O)[C@H](CCCCN)NC(=O)[C@H](Cc2ccccc2)N(C)C(=O)[C@H](Cc2ccccc2)NC1=O | Stimulator of interferon genes protein (STING1, Homo sapiens, UniProt Q86WV6, H232R) | thermal stability | – | DSF | 200 µM | ΔTm | 5.83 °C |
